In general, pIC50 refers to −log10 of the IC50, conventionally taken in molar units.

pIC50: −log10 of the molar value.

The values below come from ChEMBL document CHEMBL3351296, “Synthesis, antioxidant and photoprotection activities of hybrid derivatives useful to prevent skin cancer” (Bioorg Med Chem, 2014).

A short description of data set [1]: In vitro photoprotection of the compound assessed as UVA protection factor by Optometric 290S analyzer. The method in brief: (§1)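 Transmittance scans were taken from 290 to 400 nm at 2 nm intervals and compared against a reference scan. SPF, UVA protection factor and UVA/UVB ratio were calculated from the transmittance data.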
Data set [2] in a line: Antioxidant activity of the compound assessed as reduction in absorbance of DPPH after 60 mins incubation at 300 uM by DPPH radical scavenging /microplate assay. It counts as physicochemical. The conditions noted are these: 1 h. A digest of the protocol:
(§2)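 DPPH radical prepared in methanol. Test compounds and standards made as 10 mM DMSO stocks, diluted in methanol, and tested at […]; final DMSO […]. Samples mixed with DPPH in triplicate, kept at 37 °C protected from light, and read at 519 nm after 30 and 60 min. % scavenging = (Abs control − Abs sample)/Abs control × 100.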

A short description of data set [3]: In vitro photoprotection of the compound assessed as sun protection factor by Optometric 290S analyzer. A digest of the protocol:
as §1

The nature of data set [4]: Antioxidant activity of the compound assessed as reduction in absorbance of DPPH after 60 mins incubation at 1000 uM by DPPH radical scavenging /microplate assay. It counts as physicochemical. The note with it: 1 h. The method in brief: as §2
On the technique in general: Loss of DPPH colour is used to gauge radical scavenging.

Data set [5] in a line: In vitro photoprotection of the compound assessed as UVA to UVB ratio by Optometric 290S analyzer. The method in brief: as §1
Data set [6] can be described thus: Antioxidant activity of the compound assessed as reduction in absorbance of DPPH after 60 mins incubation at 100 uM by DPPH radical scavenging /microplate assay. The data set is classed as physicochemical. The conditions noted are these: 1 h. A digest of the protocol:
as §2

Data set [7] can be described thus: Antioxidant activity of the compound assessed as reduction in absorbance of DPPH after 60 mins incubation at 35 uM by DPPH radical scavenging /microplate assay. It counts as physicochemical. The note with it: 1 h. The method in brief: as §2
Data set [8] is described as follows: Antioxidant activity of the compound assessed as reduction in absorbance of DPPH after 60 mins incubation by DPPH radical scavenging /microplate assay. It counts as physicochemical. The method in brief: as §2

On to `CC(C)(C)c1ccc(C(=O)N/N=C/c2cc(O)cc(O)c2)cc1`, for which, in data set [1], the UVAPF was found to be 3. For the same compound, the “inhibition (INH)” value in data set [2] is recorded as 20.1%; in data set [4] it was 31.3%; in data set [6] it was 10.9%; in data set [7], 7%. For the same compound, the SPF in data set [3] came out at 4. Also, the Ratio in data set [5] is 0.6.

Take `COc1ccc(C(=O)CC(=O)c2ccc(C(C)(C)C)cc2)cc1`: the UVAPF in data set [1] is 39. Besides, the Ratio in data set [5] worked out at 1.8.

For `COc1cc(/C=C/C=N/NC(=O)c2ccc(O)cc2)ccc1O`, the UVAPF in data set [1] was determined as 2. The “inhibition (INH)” value is 77.2% in data set [2], 75.5% in data set [4], 56.7% in data set [6] and 34.8% in data set [7]. For the same compound, the SPF in data set [3] worked out at 2. The Ratio in data set [5] worked out at 1.2. For the same compound, the negative-log IC50 (pIC50) in data set [8] was 4.05.

For `COc1ccc(C(=O)c2ccccc2)c(O)c1`, the SPF in data set [3] worked out at 1. The Ratio in data set [5] is 0.6.

Regarding `O=C(N/N=C/c1ccc(O)cc1)c1ccc(O)cc1`, in data set [1], the UVAPF turned out to be 2. Moreover, the “inhibition (INH)” value in data set [2] is recorded as 54.4%; in data set [4] it was 65%; in data set [6], 38%; in data set [7], 18.4%. Besides, the SPF in data set [3] worked out at 3. In addition, the Ratio in data set [5] stood at 0.8. Also, in data set [8], the negative logarithm of the IC50 (pIC50) is 3.56.

As for `O=C(N/N=C/c1cc(O)cc(O)c1)c1ccc(O)cc1`, the UVAPF in data set [1] amounted to 4. Also, the “inhibition (INH)” value came to 26.5% in data set [2], 34.2% in data set [4], 11.2% in data set [6] and 5.6% in data set [7]. In addition, the SPF in data set [3] was determined as 5. Moreover, in data set [5], the Ratio worked out at 0.6.

As to `COc1ccc(/C=C/C=N/NC(=O)c2ccc(O)cc2)cc1`, the UVAPF in data set [1] came to 2. In addition, the inhibition (INH) in data set [2] is -2.6%; in data set [4] it was 2.8%; in data set [6], -1.5%; in data set [7], -3.4%. Moreover, the SPF in data set [3] was determined as 2. For the same compound, the Ratio in data set [5] was 1.1.

For `O=C1O[C@H]([C@@H](O)CO)C(O)=C1O` [ASCORBIC ACID], the “inhibition (INH)” value in data set [2] is listed as 80.7%; in data set [4], 81.2%; in data set [6] it was 77.9%; in data set [7] it was 18.8%. Besides, the negative-log IC50 (pIC50) in data set [8] is 4.19.

Turning to `COc1cc(/C=C/C=N/NC(=O)c2ccc(C(C)(C)C)cc2)ccc1O`, the UVAPF in data set [1] turned out to be 2. For the same compound, the “inhibition (INH)” value in data set [2] was found to be 75.1%; in data set [4] it was 76.1%; in data set [6] it was 45.6%; in data set [7], 20%. The SPF in data set [3] worked out at 2. In addition, in data set [5], the Ratio stood at 1.1. The pIC50 in data set [8] is 3.96.

Regarding `Oc1ccc(/C=C/c2cc(O)cc(O)c2)cc1` [RESVERATROL], in data set [1], the UVAPF is 2. Moreover, the “inhibition (INH)” value is 71.3% in data set [2], 73.8% in data set [4], 45.5% in data set [6] and 20.5% in data set [7]. Also, the SPF in data set [3] is 2. Further, the Ratio in data set [5] is 0.6. The negative-log IC50 (pIC50) in data set [8] was 3.96.

Turning to `COc1ccc(/C=C/C=N/NC(=O)c2ccc(C(C)(C)C)cc2)cc1`, the UVAPF in data set [1] came out at 4. The inhibition (INH) in data set [2] is -5.6%; in data set [4], -7.1%; in data set [6], -8.3%; in data set [7] it was -6.6%. The SPF in data set [3] is 4. Moreover, the Ratio in data set [5] is 1.

As to `CC(C)(C)c1ccc(C(=O)N/N=C/c2ccc(O)cc2)cc1`, the UVAPF in data set [1] was determined as 2. Also, the “inhibition (INH)” value in data set [2] stood at 28.9%; in data set [4], 38.7%; in data set [6] it was 15%; in data set [7] it was 10.2%. Also, the SPF in data set [3] was found to be 2. Moreover, the Ratio in data set [5] amounted to 0.8.

As for `CCCCC(CC)COC(=O)C=Cc1ccc(OC)cc1` (configuration not stated), the SPF in data set [3] worked out at 13.
